Results on 48 compounds are retold here after ChEMBL document CHEMBL1126182, “Antibacterials. synthesis and structure-activity studies of 3-aryl-2-oxooxazolidines. 4. Multiply-substituted aryl derivatives” (1992).

Converted amounts (≈) assume the structure as drawn. Bounds are passed on as bounds.

Experiment [1] deals with Enterococcus faecalis. The experiment can be described thus: Antibacterial activity against Enterococcus faecalis STCO-19. It is filed as functional. The procedure, abridged: (§1)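 MIC by microtiter broth dilution. For racemic samples, the measured MIC was divided by two, since only one oxazolidinone enantiomer is antibacterial.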
Experiment [2] has as its system Staphylococcus aureus. Briefly: Antibacterial activity against Staphylococcus aureus SFCO-1a cell line. It is filed as functional. In short, it runs like this: as §1

For the compound `CC(=O)NC[C@H]1CN(c2ccc3ccccc3c2)C(=O)O1`, the results for the MIC in experiment [1] and in experiment [2] were 8 µg/mL (≈ 28.1 µM) and 4 µg/mL (≈ 14.1 µM), respectively.

Take `CC(=O)NCC1CN(c2cccc(O)c2)C(=O)O1` (stereo unspecified): the MIC in experiment [1] and in experiment [2] was over 128 µg/mL each time.

Take `COc1cc(N2CC(CNC(C)=O)OC2=O)ccc1C(C)=O` (stereo unspecified): the MIC in experiment [1] and in experiment [2] was over 128 µg/mL throughout.

`CC(=O)NCC1CN(c2c(F)cc(C(C)=O)cc2F)C(=O)O1` (stereo unspecified): the MIC in experiment [1] and in experiment [2] was over 128 µg/mL throughout.

Take `CC(=O)NC[C@H]1CN(c2ccc3c(c2)CCC3=O)C(=O)O1` [PNU-82965]: the MIC in experiment [1] and in experiment [2] was 2 µg/mL (≈ 6.94 µM) throughout.

Take `CCc1cccc(N2CC(CNC(C)=O)OC2=O)c1` (stereo unspecified): the MIC in experiment [1] and in experiment [2] was 16 µg/mL (≈ 61 µM) each time.

Regarding `CC(=O)NCC1CN(c2ccc([S+](C)[O-])cc2)C(=O)O1` (stereo unspecified), the MIC in experiment [1] and in experiment [2] was 4 µg/mL (≈ 13.5 µM) each time.

On to `CC(=O)NCC1CN(c2ccc(C(C)=O)c(N)c2)C(=O)O1` (stereo unspecified), for which the MIC in experiment [1] and in experiment [2] was 4 µg/mL (≈ 13.7 µM) throughout.

Turning to `CC(=O)NCC1CN(c2cccc(I)c2)C(=O)O1` (stereo unspecified), the MIC was determined as 128 µg/mL (≈ 355 µM) in experiment [1] and 64 µg/mL (≈ 178 µM) in experiment [2].

Regarding `CSc1ccc(N2CC(CNC(C)=O)OC2=O)cc1` (stereo unspecified), the MIC in experiment [1] and in experiment [2] was 4 µg/mL (≈ 14.3 µM) in each case.

With `CSc1cccc(N2CC(CNC(C)=O)OC2=O)c1` (stereo unspecified), the MIC in experiment [1] and in experiment [2] was 16 µg/mL (≈ 57.1 µM) each time.

Consider `CC(=O)NCC1CN(c2ccc(C(C)=O)c(I)c2)C(=O)O1` (stereo unspecified), for which the MIC in experiment [1] and in experiment [2] was 32 µg/mL (≈ 79.6 µM) each time.

On to `C#Cc1ccc(N2C[C@H](CNC(C)=O)OC2=O)c(F)c1`, for which the MIC in experiment [1] and in experiment [2] was 128 µg/mL (≈ 463 µM) each time.

In the case of `CC(=O)NCC1CN(c2ccc([S+](C)[O-])c(C)c2)C(=O)O1` (stereo unspecified), the MIC in experiment [1] and in experiment [2] was 8 µg/mL (≈ 25.8 µM) throughout.

On to `CC(=O)NCC1CN(c2cc(C)cc(C)c2)C(=O)O1` (stereo unspecified), for which the MIC in experiment [1] and in experiment [2] was over 128 µg/mL each time.

For `CC(=O)NCC1CN(c2ccc(C(C)=O)c(O)c2)C(=O)O1` (stereo unspecified), the MIC in experiment [1] and in experiment [2] was 2 µg/mL (≈ 6.84 µM) in each case.

Consider `CCc1cc(N2CC(CNC(C)=O)OC2=O)ccc1C(C)=O` (stereo unspecified), for which the MIC amounted to 8 µg/mL (≈ 26.3 µM) in experiment [1] and 16 µg/mL (≈ 52.6 µM) in experiment [2].

As for `CC(=O)NCC1CN(c2ccc([S+](C)[O-])c([N+](=O)[O-])c2)C(=O)O1` (stereo unspecified), the MIC in experiment [1] and in experiment [2] was 8 µg/mL (≈ 23.4 µM) throughout.

On to `CC(=O)NCC1CN(c2ccc(C(C)=O)c(S(C)(=O)=O)c2)C(=O)O1` (stereo unspecified), for which the MIC in experiment [1] and in experiment [2] was over 128 µg/mL throughout.

As to `CC(=O)NC[C@H]1CN(c2ccc(C(C)=O)cc2F)C(=O)O1`, the MIC in experiment [1] and in experiment [2] was 32 µg/mL (≈ 109 µM) each time.

`CC(=O)NCC1CN(c2ccc(C(C)=O)c(Cl)c2)C(=O)O1` (stereo unspecified): the MIC in experiment [1] and in experiment [2] was 2 µg/mL (≈ 6.44 µM) each time.

As for `COc1cc([N+](=O)[O-])ccc1N1C[C@H](CNC(C)=O)OC1=O`, the MIC in experiment [1] and in experiment [2] was over 128 µg/mL in each case.

Turning to `CC(=O)NC[C@H]1CN(c2ccc([N+](=O)[O-])cc2[N+](=O)[O-])C(=O)O1`, the MIC in experiment [1] and in experiment [2] was over 128 µg/mL in each case.

As to `COc1ccc([N+](=O)[O-])cc1N1C[C@H](CNC(C)=O)OC1=O`, the MIC in experiment [1] and in experiment [2] was over 128 µg/mL throughout.

Turning to `CC(=O)NCC1CN(c2ccc(C(C)=O)c([S+](C)[O-])c2)C(=O)O1` (stereo unspecified), the MIC in experiment [1] and in experiment [2] was over 128 µg/mL in each case.

For the compound `CC(=O)NC[C@H]1CN(c2ccc3c(c2)CCC3)C(=O)O1`, the MIC in experiment [1] was found to be 4 µg/mL (≈ 14.6 µM); in experiment [2], 2 µg/mL (≈ 7.29 µM).

Take `CC(=O)NCC1CN(c2cccc([N+](=O)[O-])c2)C(=O)O1` (stereo unspecified): the MIC in experiment [1] and in experiment [2] was 4 µg/mL (≈ 14.3 µM) each time.

Turning to `CCCc1cc(N2CC(CNC(C)=O)OC2=O)ccc1C(C)=O` (stereo unspecified), the MIC in experiment [1] and in experiment [2] was over 128 µg/mL in each case.

As to `COc1cc(OC)cc(N2CC(CNC(C)=O)OC2=O)c1` (stereo unspecified), the MIC in experiment [1] and in experiment [2] was over 128 µg/mL throughout.

In the case of `CC(=O)NCC1CN(c2ccc(C(C)=O)c(Br)c2)C(=O)O1` (stereo unspecified), the MIC in experiment [1] was 8 µg/mL (≈ 22.5 µM); in experiment [2] it was 4 µg/mL (≈ 11.3 µM).

On to `CC(=O)NCC1CN(c2ccc(C(C)=O)c(F)c2)C(=O)O1` (stereo unspecified), for which the MIC was found to be 2 µg/mL (≈ 6.8 µM) in experiment [1] and 1 µg/mL (≈ 3.4 µM) in experiment [2].

Regarding `CCCc1ccc(N2C[C@H](CNC(C)=O)OC2=O)cc1`, the MIC in experiment [1] came out at 4 µg/mL (≈ 14.5 µM); in experiment [2] it was 2 µg/mL (≈ 7.24 µM).

On to `CC(=O)NCC1CN(c2cccc(N)c2)C(=O)O1` (stereo unspecified), for which the MIC in experiment [1] and in experiment [2] was over 128 µg/mL in each case.

For the compound `COc1cccc(N2CC(CNC(C)=O)OC2=O)c1` (stereo unspecified), the MIC in experiment [1] and in experiment [2] was 64 µg/mL (≈ 242 µM) in each case.

With `CSc1ccc(N2CC(CNC(C)=O)OC2=O)cc1[N+](=O)[O-]` (stereo unspecified), the MIC in experiment [1] and in experiment [2] was 8 µg/mL (≈ 24.6 µM) throughout.

Regarding `CC(=O)NC[C@H]1CN(c2ccc(C(C)=O)cc2)C(=O)O1` [DUP-721], the MIC in experiment [1] came out at 1 µg/mL (≈ 3.62 µM); in experiment [2] it was 0.5 µg/mL (≈ 1.81 µM).

On to `CC(=O)NC[C@H]1CN(c2ccc3[nH]ccc3c2)C(=O)O1`, for which the MIC in experiment [1] and in experiment [2] was over 128 µg/mL each time.

For `CC(=O)NCC1CN(c2cccc([S+](C)[O-])c2)C(=O)O1` (stereo unspecified), the MIC in experiment [1] and in experiment [2] was over 128 µg/mL each time.

`CC(=O)NC[C@H]1CN(c2ccc(C)c(C)c2)C(=O)O1`: the MIC in experiment [1] was 16 µg/mL (≈ 61 µM); in experiment [2], 8 µg/mL (≈ 30.5 µM).

Regarding `CCCc1cccc(N2CC(CNC(C)=O)OC2=O)c1` (stereo unspecified), the MIC amounted to 128 µg/mL (≈ 463 µM) in experiment [1] and 64 µg/mL (≈ 232 µM) in experiment [2].

With `CC(=O)NCC1CN(c2cccc(Cl)c2)C(=O)O1` (stereo unspecified), the MIC in experiment [1] worked out at 128 µg/mL (≈ 476 µM); in experiment [2] it was 64 µg/mL (≈ 238 µM).

Turning to `CC(=O)NCC1CN(c2cccc(C)c2)C(=O)O1` (stereo unspecified), the MIC in experiment [1] and in experiment [2] was 32 µg/mL (≈ 129 µM) in each case.

For the compound `CC(=O)NCC1CN(c2ccccc2)C(=O)O1` (stereo unspecified), the MIC in experiment [1] and in experiment [2] was 128 µg/mL (≈ 546 µM) throughout.

Consider `CC(=O)NCC1CN(c2cccc(S(C)(=O)=O)c2)C(=O)O1` (stereo unspecified), for which the MIC in experiment [1] and in experiment [2] was over 128 µg/mL each time.

`CC(=O)NCC1CN(c2cccc(Br)c2)C(=O)O1` (stereo unspecified): the MIC in experiment [1] came out at 64 µg/mL (≈ 204 µM); in experiment [2], 16 µg/mL (≈ 51.1 µM).

For the compound `CC(=O)NCC1CN(c2cccc(F)c2)C(=O)O1` (stereo unspecified), the MIC in experiment [1] and in experiment [2] was 32 µg/mL (≈ 127 µM) throughout.

In the case of `CSc1cc(N2CC(CNC(C)=O)OC2=O)ccc1C(C)=O` (stereo unspecified), the MIC in experiment [1] and in experiment [2] was over 128 µg/mL in each case.

For `CC(=O)NC[C@H]1CN(c2ccc(C(C)=O)c(C)c2)C(=O)O1`, the MIC in experiment [1] and in experiment [2] was 1 µg/mL (≈ 3.44 µM) throughout.
